Values joined by “and” are separate entries in the source; they are usually repeats but may differ in a detail not shown here. Equal values may be shown once.
Tests used:
[1] = molecular target: T1, Transthyretin (Homo sapiens, UniProt P02766); assay: Inhibition of transthyretin fibril formation at pH 4.4 at 100 uM; type: functional
How it was run: (§1)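 Library screen of acid-mediated TTR fibril formation at pH 4.4 with inhibitor at 100 µM. TTR was at 7.2 µM.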

[2] = molecular target: T1, Transthyretin; assay: Inhibition of transthyretin amyloidosis assessed as fibril formation pH 4.4 at 100 uM; type: functional; how it was run: as §1

O=c1/c(=C\c2ccccc2Cl)sc2nc3ccccc3n12
inhibition [1]: 29.1% | percent fibril formation relative to control [2]: 71%

CCc1ccccc1NC(=S)N(CCN(C)C)Cc1cccs1
inhibition [1]: 0% | percent fibril formation relative to control [2]: 108%

Cc1nc2c(C(=O)NCc3ccc(F)cc3)cnn2c(O)c1Cc1ccccc1F
inhibition [1]: 53.1% | percent fibril formation relative to control [2]: 46.9%

CCN(CC)CCCN(Cc1ccco1)C(=S)Nc1ccc(OC)cc1
inhibition [1]: 0% | percent fibril formation relative to control [2]: 107%

Cc1ccc2nc(NC(=O)c3ccccc3O)sc2c1
inhibition [1]: 0% | percent fibril formation relative to control [2]: 368%

O=C(NC1CC1)c1cc(Sc2cccc(Cl)c2)nc2ccccc12
inhibition [1]: 58.2% | percent fibril formation relative to control [2]: 41.8%

O=C1/C(=C\c2ccco2)SC(=S)N1c1cccc(F)c1
inhibition [1]: 0% | percent fibril formation relative to control [2]: 340%

O=C(NC(c1cccc([N+](=O)[O-])c1)c1cc(Cl)c2cccnc2c1O)c1cccnc1 (centres undefined)
inhibition [1]: 27.2% | percent fibril formation relative to control [2]: 72.8%

Cc1nc2c(C(=O)NCCC(C)C)cnn2c(O)c1Cc1ccccc1F
inhibition [1]: 91.7% | percent fibril formation relative to control [2]: -86.7%

CCOC(=O)c1c(N)sc(C(=O)NC2CCCCC2)c1C
inhibition [1]: 41.9% | percent fibril formation relative to control [2]: 58.1%

Oc1ccc(Nc2nc(-c3ccc(Cl)cc3)nc3ccccc23)cc1
inhibition [1]: 4.06% | percent fibril formation relative to control [2]: 96%

O=C(c1cc(-c2ccc(Cl)s2)nc2ccccc12)N1CCOCC1
inhibition [1]: 0% | percent fibril formation relative to control [2]: 156%

O=C(O)C1CSC(c2ccc(Cl)cc2)N1 (centres undefined)
inhibition [1]: 0% | percent fibril formation relative to control [2]: 142%

FC(F)(F)c1cccc(NC(=S)N(CCCN2CCCCC2)Cc2cccs2)c1
inhibition [1]: 13.3% | percent fibril formation relative to control [2]: 86.7%

CCCCN(CC)Cc1c(C)nc2ccc(Cl)cc2c1O
inhibition [1]: 20.3% | percent fibril formation relative to control [2]: 79.7%

COc1cc(C2NC(C(=O)O)CS2)ccc1O (centres undefined)
inhibition [1]: 0% | percent fibril formation relative to control [2]: 116%

Cc1ccccc1Nc1c(-c2ccc(Cl)s2)nc2ccc(Cl)cn12
inhibition [1]: 0% | percent fibril formation relative to control [2]: 306%

O=C(O)c1ccc(Cl)c(N2C(=O)C3C4CCC(C4)C3C2=O)c1 (stereo in doubt; 33)
inhibition [1]: 37.8% | percent fibril formation relative to control [2]: 62.2%

CSC1=NSC2=NC(=O)/C(=C\c3ccc(O)cc3)C(=N)N12
inhibition [1]: 27.3% | percent fibril formation relative to control [2]: 72.7%

Cc1nc2c(ccc3ccccc32)c(O)c1CN1CCOCC1
inhibition [1]: 30.4% | percent fibril formation relative to control [2]: 69.6%

O=C1OC(/C=C/c2ccc(Cl)cc2Cl)=NC/1=C\c1cccs1
inhibition [1]: 0% | percent fibril formation relative to control [2]: 294%

O=C(O)c1ccc(Cl)c(N2C(=O)C3C4CCC(C4)C3C2=O)c1 (stereo in doubt; 34)
inhibition [1]: 0% | percent fibril formation relative to control [2]: 104%

O=C1/C(=C/c2ccc(Cl)cc2Cl)SC(=S)N1c1ccc(O)cc1
inhibition [1]: 0% | percent fibril formation relative to control [2]: 291%

CCCCN(CC)Cc1c(C)nc2c(ccc3ccccc32)c1O
inhibition [1]: 24.3% | percent fibril formation relative to control [2]: 75.7%

O=C1NC(=S)S/C1=C\c1ccc(-c2cc(Cl)ccc2Cl)o1
inhibition [1]: 0% | percent fibril formation relative to control [2]: 286%

COC(=O)c1sc(=S)n(-c2ccc(Cl)c(Cl)c2)c1N
inhibition [1]: 15.6% | percent fibril formation relative to control [2]: 84.5%

COc1ccc(/C=C2\SC(=S)N(c3ccc(O)cc3)C2=O)cc1
inhibition [1]: 0% | percent fibril formation relative to control [2]: 281%

O=c1c2sccc2n(Cc2ccc(F)cc2Cl)c(=O)n1-c1cc(F)ccc1F
inhibition [1]: 0% | percent fibril formation relative to control [2]: 117%

Cc1ccc(/C=c2/sc3nc4ccccc4n3c2=O)cc1
inhibition [1]: 0% | percent fibril formation relative to control [2]: 125%

NC(=O)CSc1ncc(-c2ccc(Cl)cc2)[nH]1
inhibition [1]: 60.8% | percent fibril formation relative to control [2]: 39.2%

O=C(Nc1c2c(nn1-c1ccc(F)cc1)C[S+]([O-])C2)c1ccccc1F (centres undefined)
inhibition [1]: 0% | percent fibril formation relative to control [2]: 104%

O=C(O)C1CSC(c2ccc(O)cc2)N1 (centres undefined)
inhibition [1]: 0% | percent fibril formation relative to control [2]: 120%

COc1cccc(C(=O)NC(c2ccccc2)c2cc(Cl)c3cccnc3c2O)c1 (centres undefined)
inhibition [1]: 65.3% | percent fibril formation relative to control [2]: 34.7%

COc1ccc(C2NC(C(=O)O)CS2)cc1OC (centres undefined)
inhibition [1]: 0% | percent fibril formation relative to control [2]: 129%

COc1cc(/C=C2\SC(=S)N(c3ccc(O)cc3)C2=O)ccc1O
inhibition [1]: 0% | percent fibril formation relative to control [2]: 230%

O=C1/C(=C\c2cccc(O)c2)SC(=S)N1c1ccc(F)cc1
inhibition [1]: 0% | percent fibril formation relative to control [2]: 309%

Clc1ccc2nc(-c3ccc(Cl)s3)c(NC3CCCCC3)n2c1
inhibition [1]: 0% | percent fibril formation relative to control [2]: 138%

O=C(NC(c1ccco1)c1cc(Cl)c2cccnc2c1O)c1cccnc1 (centres undefined)
inhibition [1]: 63.3% | percent fibril formation relative to control [2]: 36.7%

Clc1ccccc1C1CC(c2cccs2)Nc2nnnn21 (centres undefined)
inhibition [1]: 100% | percent fibril formation relative to control [2]: 0%

CCOC(=O)c1sc(=S)n(-c2cccc3ccccc23)c1N
inhibition [1]: 0% | percent fibril formation relative to control [2]: 146%

CC(C)C(=O)NC(c1ccccc1)c1ccc2cccnc2c1O (centres undefined)
inhibition [1]: 95.4% | percent fibril formation relative to control [2]: 4.6%

CSC1=NSC2=NC(=O)/C(=C\c3ccc[nH]3)C(=N)N12
inhibition [1]: 0% | percent fibril formation relative to control [2]: 202%

Cc1nnc2c(Oc3ccc(Cl)cc3)nc3cc(Cl)ccc3n12
inhibition [1]: 0% | percent fibril formation relative to control [2]: 114%

CCOc1cccc2c1OC(c1cccc(Cl)c1)N1N=C(c3cccs3)CC21 (centres undefined)
inhibition [1]: 0%

Cc1cc(C(=O)Nc2cc(Cl)ccc2O)no1
inhibition [1]: 3.18% and 0%

Nc1cc(O)nc(SCC(=O)N2CCOCC2)n1
inhibition [1]: 0% | percent fibril formation relative to control [2]: 112%

Cc1nc2ccc(Cl)cc2c(O)c1CN1CCCC1
inhibition [1]: 18.2% | percent fibril formation relative to control [2]: 81.8%

O=C(NCc1ccco1)c1cc(Sc2cccc(Cl)c2)nc2ccccc12
inhibition [1]: 39.3% | percent fibril formation relative to control [2]: 60.7%

O=C(CSc1nccn1-c1cccc(Cl)c1)Nc1cccc2ccccc12
inhibition [1]: 0% | percent fibril formation relative to control [2]: 122%

Cc1ccc2nc(Nc3nc(O)c4ccccc4n3)nc(C)c2c1
inhibition [1]: 31.1% | percent fibril formation relative to control [2]: 68.9%

Cc1ccn2c(Nc3ccc(F)cc3)c(-c3ccccn3)nc2c1
inhibition [1]: 0% | percent fibril formation relative to control [2]: 162%

Nc1nc(F)cc(Oc2ccc(F)cc2)n1
inhibition [1]: 16% | percent fibril formation relative to control [2]: 84%

Cc1ccccc1C1=N/C(=C\c2sccc2C)C(=O)O1
inhibition [1]: 0% | percent fibril formation relative to control [2]: 115%

O=C(O)CCc1nc(-c2cccs2)no1
inhibition [1]: 67.9% | percent fibril formation relative to control [2]: 32.1%

Cc1nc2c(ccc3ccccc32)c(O)c1CN1CCCC1
inhibition [1]: 33.1% | percent fibril formation relative to control [2]: 66.9%

CCCCC1NC(C(=O)O)CS1 (centres undefined)
inhibition [1]: 0% | percent fibril formation relative to control [2]: 128%

Cc1ccc(C2NC(C(=O)O)CS2)cc1 (centres undefined)
inhibition [1]: 85.7% | percent fibril formation relative to control [2]: 14.3%

Cc1ccc2nc(-c3ccc(Cl)s3)c(Nc3ccc(Cl)cc3)n2c1
inhibition [1]: 0% | percent fibril formation relative to control [2]: 113%

Oc1ccc(-c2n[nH]c(=S)o2)cc1
inhibition [1]: 80.8% | percent fibril formation relative to control [2]: 19.2%

COc1ccccc1NC(=S)N(CCCN1CCCCCC1)Cc1cccs1
inhibition [1]: 0% | percent fibril formation relative to control [2]: 104%

Cn1c(=O)c2c(nc(Oc3ccc(-n4cnnn4)cc3)n2C)n(C)c1=O
inhibition [1]: 0% | percent fibril formation relative to control [2]: 155%

Oc1ccc(-c2nc3ncccn3c2Nc2ccc(Cl)cc2)cc1
inhibition [1]: 0% | percent fibril formation relative to control [2]: 135%

O=C1/C(=C\c2ccc(-c3ccc(Cl)cc3)o2)SC(=S)N1c1cccc(Cl)c1
inhibition [1]: 0% | percent fibril formation relative to control [2]: 107%

O=C(O)C1CSC(c2c(F)cccc2Cl)N1 (centres undefined)
inhibition [1]: 79.7% | percent fibril formation relative to control [2]: 20.3%

NN1C(=O)/C(=C\c2ccc(Cl)cc2)NC1=S
inhibition [1]: 0% | percent fibril formation relative to control [2]: 131%

O=C(NC(c1ccccc1)c1cc(Cl)c2cccnc2c1O)c1cccnc1 (centres undefined)
inhibition [1]: 70.4% | percent fibril formation relative to control [2]: 29.6%

Nc1nc(F)cc(Oc2ccccc2F)n1
inhibition [1]: 45.6% | percent fibril formation relative to control [2]: 54.4%

O=C1OC(c2ccc(Cl)cc2Cl)=N/C1=C/c1ccc(Cl)c(Cl)c1
inhibition [1]: 0% | percent fibril formation relative to control [2]: 138%

O=C1CCCC2=C1C(c1cccc(O)c1)NC(=S)N2 (centres undefined)
inhibition [1]: 0% | percent fibril formation relative to control [2]: 106%

CSC1=NSC2=NC(=O)/C(=C\c3ccc(Cl)cc3)C(=N)N12
inhibition [1]: 32.9% | percent fibril formation relative to control [2]: 67.1%

O=C(O)C1CSC(c2cccnc2)N1 (centres undefined)
inhibition [1]: 0% | percent fibril formation relative to control [2]: 144%

CCc1ccc(Oc2cc(F)nc(N)n2)cc1
inhibition [1]: 9.71% | percent fibril formation relative to control [2]: 10.4%

CCC(=O)NC(c1ccc2c(c1)OCO2)c1cc(Cl)c2cccnc2c1O (centres undefined)
inhibition [1]: 58.1% | percent fibril formation relative to control [2]: 41.9%

CCOC(=O)c1sc(=S)n(-c2ccc(Br)cc2)c1N
inhibition [1]: 0% | percent fibril formation relative to control [2]: 164%

CCOC(=O)c1c(N)sc(C(=O)Nc2cc(C)cc(C)c2)c1C
inhibition [1]: 12.2% | percent fibril formation relative to control [2]: 87.8%

O=C(O)CCCCCN1C(=O)/C(=C/c2c[nH]c3ccccc23)SC1=S
inhibition [1]: 0% | percent fibril formation relative to control [2]: 126%

O=[N+]([O-])c1ccc(Cl)cc1Sc1nc2ccccc2s1
inhibition [1]: 91.8% | percent fibril formation relative to control [2]: 8.2%

O=C(O)c1cccc(-c2ccc(/C=C3/SC(=S)N(c4cccc(C(F)(F)F)c4)C3=O)o2)c1
inhibition [1]: 0% | percent fibril formation relative to control [2]: 449%

CCN1C(=O)/C(=C/c2ccc(N(CC)CC)cc2O)SC1=S
inhibition [1]: 0% | percent fibril formation relative to control [2]: 177%

O=C(O)C1CSC(c2ccc([N+](=O)[O-])cc2)N1 (centres undefined)
inhibition [1]: 0% | percent fibril formation relative to control [2]: 119%

O=C(c1cnc(Nc2ccc(F)cc2)c2ccccc12)n1ccnc1
inhibition [1]: 0%
